Compound activity from PubChem BioAssay.
RAD54 inh – inhibitors of human RAD54 branch migration, primary screen, biochemical, fluorescence, single point; DNA repair and recombination protein RAD54-like (Homo sapiens), Q92698; RAD54 Holliday junction branch migration, FAM/BHQ fluorescence; inhibition, % at 10.4 µM; actives 0.14% (n = 360,000); AID 602329, 2012;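 active = mean normalized replicate activity at least 40 and at least half of replicates scoring 40 or more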;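 note: 0% = median of neutral control wells and 100% = median of positive control wells; inhibitors cause a drop in the FAM fluorescence signal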
Target sequence (Q92698 whole entry, looked up): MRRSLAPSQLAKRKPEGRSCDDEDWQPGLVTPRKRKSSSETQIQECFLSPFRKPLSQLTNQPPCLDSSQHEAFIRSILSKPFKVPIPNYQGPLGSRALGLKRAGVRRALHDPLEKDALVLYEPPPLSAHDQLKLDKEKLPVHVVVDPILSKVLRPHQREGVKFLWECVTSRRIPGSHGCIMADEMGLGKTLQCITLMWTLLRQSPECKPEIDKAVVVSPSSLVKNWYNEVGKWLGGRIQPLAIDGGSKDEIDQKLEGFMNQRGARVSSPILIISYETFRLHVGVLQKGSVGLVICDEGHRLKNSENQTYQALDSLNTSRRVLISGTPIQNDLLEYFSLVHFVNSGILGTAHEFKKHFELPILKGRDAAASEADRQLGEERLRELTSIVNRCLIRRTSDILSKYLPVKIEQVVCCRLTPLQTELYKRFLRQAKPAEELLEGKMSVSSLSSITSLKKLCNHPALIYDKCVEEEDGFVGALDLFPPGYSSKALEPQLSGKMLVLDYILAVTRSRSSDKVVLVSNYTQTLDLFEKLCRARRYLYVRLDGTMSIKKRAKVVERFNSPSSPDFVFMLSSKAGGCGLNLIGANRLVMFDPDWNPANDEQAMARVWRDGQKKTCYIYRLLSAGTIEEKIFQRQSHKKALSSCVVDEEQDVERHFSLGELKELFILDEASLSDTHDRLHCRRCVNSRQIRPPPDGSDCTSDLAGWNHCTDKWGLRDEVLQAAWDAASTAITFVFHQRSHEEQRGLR
S100A4 MyoIIA – inhibitors of S100A4-myosin IIA peptide binding, primary screen, biochemical, fluorescence polarization, TAMRA-MyoIIA peptide. Protein S100-A4 (Homo sapiens), P26447. actives 0.14% (n = 360,000). inhibition, % at 10.7 µM;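 active = mean inhibition of at least 70% across replicates, with every replicate also reaching that level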
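Assay system: human S100A4 monomer with TAMRA-labelled myosin IIA peptide / Buffer or medium: Calcium-containing HEPES buffer, pH 7.2 / Reagent: TAMRA-labelled myosin IIA heavy-chain peptide probe, 5 nM / Compound: one dose per compound / Timing: polarization read 5 min after assay mix addition, stable 5–60 min / Benchmarks: neutral control DMSO, positive control TFP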
PglD DTNB – C. jejuni PglD acetyltransferase inhibitors, primary screen, biochemical, DTNB colorimetric, single point; UDP-N-acetylbacillosamine N-acetyltransferase PglD (Campylobacter jejuni); purified PglD enzyme, DTNB colorimetric CoA detection; inhibition, % at 12.5 µM; actives 0.098% (n = 360,000); AID 602405, 2012; in the data active = inhibition above about 16%, passing the limit was not always enough
ERp5 block – inhibitors of ERp5-driven insulin aggregation, primary screen, biochemical, turbidity, absorbance 650 nm, single point | 90 min | inhibition, % at 9.99 µM | actives 0.05% (n = 350,000) | AID 651711, 2012;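 active = mean replicate inhibition above about 25%, with every replicate also reaching it, limit read from the data, passing the limit was not always enough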
FN deposit inh – inhibitors of fibronectin matrix deposition, primary screen, AH1F cells, Alexa488-fibronectin fluorescence, plate reader; AH1F fibroblasts, overnight; inhibition, % at 12.6 µM; actives 0.086% (n = 350,000); AID 743247, 2014;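 active = mean inhibition across replicates of 30% or more, regardless of how many single replicates reach that level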;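 note: positive control wells lacked labelled fibronectin entirely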
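Material: AH1F fibroblasts assembling fluorescent fibronectin matrix; amount: 10000 AH1F cells/well; medium: DMEM, 2% serum; reagent: Alexa488-fibronectin, 24 nM final in well; dosing: single compound dose, delivered by pin transfer; incubation: 1 h adhesion, overnight exposure; detection: fluorescence after three HBSS washes, excitation 485 nm, emission 525 nm; measure: fibronectin deposition inhibition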
PDI turbidity – inhibitors of human PDI, primary screen, biochemical, turbidity, single point, plate reader; Protein disulfide-isomerase (Homo sapiens), P07237; PDI insulin aggregation turbidity, A650, 90 min; inhibition, % at 10 µM; actives 0.052% (n = 350,000); AID 588391, 2011;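 active = mean inhibition across replicates of 30% or more, whatever share of single replicates reach that level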
Starred values were filed as active, the others as inactive; ? = inconclusive; / = no result shown. Compounds with a hit are over-represented: about 0.44% of the library has one in this group of screens.

SMILES	RAD54 inh	S100A4 MyoIIA	PglD DTNB	ERp5 block	FN deposit inh	PDI turbidity
COc1ccc(Oc2ccc(/C=C/C(=O)c3ccc(O)cc3)cc2[N+](=O)[O-])cc1	/	-7	/	-48	18	99*
CN(C)Cc1cc(C(C)(C)c2cc(CN(C)C)c(O)c(CN(C)C)c2)cc(CN(C)C)c1O	102*	/	-1	/	1	-3
CN(Cc1ccccc1)S(=O)(=O)c1ccc2[nH]c(=O)oc2c1	-7	11	-3	4	3	-4
C[C@@H]1CN(C)C(=O)c2cc(N)ccc2O[C@@H]1CN(C)C(=O)OC(C)(C)C	/	/	/	/	-3	/
C[C@H](CO)N1C[C@H](C)[C@@H](CN(C)C(=O)c2ccc(F)cc2)Oc2cc(C3=CCCCC3)ccc2S1(=O)=O	-14	2	-2	2	/	/
COc1cccc(CN2CC3(CN(C(C)=O)C3)c3c(n(C)c4cc(OC)ccc34)[C@@H]2CO)c1	/	5	/	3	/	/
CCC(CNc1cc(OC)cc2cccnc12)NC1CCCCC1 (stereo unspecified)	/	140*	/	5	-2	-2
COC1=C(Br)C(=O)c2ncccc2C1=O	/	13	/	7	-2	47*
O=C(CCCc1ccccc1)Nc1cccc(C(=O)O)c1	/	-2	/	-9	33*	-1
O=C(CCN1C(=O)C2CC=CCC2C1=O)Nc1cccc(S(=O)(=O)N2CCCCC2)c1 (stereo unspecified)	5	1	0	2	3	2
N#C[C@H]1[C@@H](c2ccccc2-c2cccc(F)c2)[C@H](CO)N1C(=O)C1CC1	/	0	/	-3	2	/
C[C@H](CO)N1C[C@H](C)[C@H](CN(C)Cc2cncnc2)Oc2ncc(-c3cccc(C#N)c3)cc2C1=O	-3	-10	-1	52*	3	/
O=C(Nc1ccc2c(c1)OCO2)N[C@@H]1CC[C@H](CCNC(=O)C2CCOCC2)O[C@H]1CO	-14	8	3	3	11	/
Cc1ccc(S(=O)(=O)Nc2ccc3c(c2)C(=O)N([C@H](C)CO)C[C@H](C)[C@H](CN(C)Cc2ccc(C(F)(F)F)cc2)O3)cc1	/	/	/	/	-2	/
COC(=O)c1ccc(CNC(=O)Cn2cnc(C(=O)Nc3ccc(C)c(C)c3)n2)cc1	3	2	2	2	10	-8
Cc1c2ccncc2cc2c1[nH]c1ccccc12	10	25	7	4	23	-10
COCC(=O)N1C[C@H](C)[C@@H](OC)CN(C)C(=O)c2cc(NC(=O)Nc3cccc(F)c3)ccc2OC[C@H]1C	-1	0	0	2	-8	/
CC[C@]12c3[nH]c4cc(-c5ccco5)ccc4c3CCN1C(=O)[C@@H](CC(=O)NCc1ccc(OC)c(OC)c1)C[C@@H]2C(=O)N1CCN(C(=O)C2CC2)CC1	-3	1	-2	1	4	37*
C[C@H]1CN([C@@H](C)CO)S(=O)(=O)c2ccc(/C=C/c3ccccc3)cc2O[C@@H]1CN(C)C(=O)Nc1ccc(F)cc1	8	-1	2	0	-7	/
Cn1cc([N+](=O)[O-])c(C(=O)Nc2cc(Oc3ccccc3)cc([N+](=O)[O-])c2)n1	/	-1	/	1	40*	1
C[C@H]1CN([C@@H](C)CO)C(=O)c2cc(NC(=O)NC3CCCCC3)ccc2O[C@@H]1CN(C)Cc1ccc(C(=O)O)cc1	4	96*	-3	0	/	/
CCN(CC)CCNc1ccc(CO)c2oc3cc(Cl)ccc3c(=O)c12	105*	-1	1	2	3	-2
COc1ccc(-c2csc(CCn3nc(C)cc3C)n2)cc1OC	-2	-5	0	-7	37*	-2
C[C@H]1CN([C@@H](C)CO)C(=O)c2cc(-c3cccc(C#N)c3)cnc2O[C@@H]1CN(C)Cc1cncnc1	11	8	2	34*	-5	/
CC(C)NC(=O)Nc1ccc2c(c1)C(=O)N(C)C[C@H](C)[C@@H](CN(C)C(=O)OC(C)(C)C)O2	/	/	/	/	-7	/
SMILES	RAD54 inh	S100A4 MyoIIA	PglD DTNB	ERp5 block	FN deposit inh	PDI turbidity
COc1ccccc1C(=O)COC(=O)CN1C(=O)NC2(CCCC2)C1=O	/	93*	/	-1	-2	-2
Cc1cc2cc(CNC(=O)Nc3cccc(Cl)c3)ccc2n1C	-3	78*	1	3	-3	1
CNC[C@@H]1Oc2cc(-c3ccccc3F)ccc2S(=O)(=O)N([C@@H](C)CO)C[C@@H]1C	/	/	/	/	-6	/
Cc1ccccc1-n1sc2cc(F)ccc2c1=O	3	0	5	1	40*	-4
C[C@@H]1CN([C@@H](C)CO)C(=O)c2cc(-c3cccnc3)cnc2O[C@@H]1CN(C)Cc1ccccc1	/	/	/	/	-14	/
COc1ccccc1C#Cc1ccc2c(c1)O[C@@H](CN(C)Cc1ccccc1)[C@@H](C)CN([C@H](C)CO)S2(=O)=O	-2	7	-1	-2	/	/
O=C(C[C@H]1CC[C@@H]2[C@H](COC[C@H](O)CN2C(=O)Nc2ccc(Cl)c(Cl)c2)O1)NCc1ccccc1	-3	-1	-2	1	-1	/
Cc1ccc(NC(=O)COC(=O)c2cc(Cl)ccc2[N+](=O)[O-])c(C)c1	/	11	/	2	30*	-8
COc1ccc(S(=O)(=O)Nc2cccc3c2O[C@@H](CN(C)S(=O)(=O)c2c(C)noc2C)[C@H](C)CN([C@@H](C)CO)C3=O)cc1	3	127*	-2	-6	/	/
COc1cccc(-c2cnc3c(c2)C(=O)N([C@H](C)CO)C[C@@H](C)[C@H](CN(C)C(C)=O)O3)c1	1	?	-3	3	-8	/
CO[C@H]1CC[C@H]2CCN(C)C(=O)[C@@H](C)[C@H](OC)CN(C)C(=O)c3cc(C#N)ccc3OC[C@@H]1O2	-13	-9	1	-1	2	/
CCC(=O)Nc1ccc2c(c1)OC[C@H](C)N(C(=O)CC1CC1)C[C@H](C)[C@H](OC)CN(C)C2=O	-11	96*	5	-1	10	/
Cc1ccc(NC(=O)COc2ccccc2)c(NC(=O)c2ccco2)c1	19	-1	3	30*	/	10
